Tests used:
Mus musculus [1] = species on record: Mus musculus; assay: Distribution of compound in mice brain was measured after 6 hr; settings: in vivo
Mus musculus [2] = species on record: Mus musculus; assay: Distribution of compound in mice brain was measured after 1 hr; settings: in vivo
Mus musculus [3] = species on record: Mus musculus; assay: Distribution of compound in mice brain was measured after 2 hr; settings: in vivo
Mus musculus [4] = species on record: Mus musculus; assay: Distribution of compound in mice brain was measured after 24 hr r; settings: in vivo
Mus musculus [5] = species on record: Mus musculus; assay: Distribution of compound in mice liver was measured after 3 hr; type: ADME, organism-based; settings: in vivo
How it was run: (§1)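 Female BDF/1 mice dosed by tail-vein injection at 25 mg/kg in 5% Tween 80 containing 5% ethanol; killed 1, 2, 3, 6 and 24 h later. Liver homogenized in 50% methanol and pyridinium salt quantified by C-18 reverse-phase HPLC (linear gradient 50–70% acetonitrile). Three mice per time point; values in µg/g wet tissue.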

Mus musculus [6] = species on record: Mus musculus; assay: Distribution of compound in mice liver was measured after 2 hr; type: ADME, organism-based; settings: in vivo; how it was run: as §1
Mus musculus [7] = species on record: Mus musculus; assay: Distribution of compound in mice brain was measured after 3 hr; settings: in vivo
Mus musculus [8] = species on record: Mus musculus; assay: Distribution of compound in mice liver was measured after 1 hr; type: ADME, organism-based; settings: in vivo; how it was run: as §1
Mus musculus [9] = species on record: Mus musculus; assay: Distribution of compound in mice liver was measured after 6 hr; type: ADME, organism-based; settings: in vivo; how it was run: as §1
Mus musculus [10] = species on record: Mus musculus; assay: Distribution of compound in mice liver was measured after 24 hr; b=Undetected; type: ADME, organism-based; settings: in vivo; how it was run: as §1
[11] = Half-life of compound in presence of mouse liver homogenate; type: ADME
How it was run: (§2)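 Dihydropyridine ester at 5 × 10^-5 M kept at 37 °C in a UV cuvette. Media were human plasma diluted 1:1 with 50 mM phosphate buffer pH 7.4, mouse liver homogenate (20 mg/mL) or mouse brain homogenate (40 mg/mL) in the same buffer. Loss of the 360 nm dihydronicotinate absorbance was followed. Rate constant came from the slope of log disappearance.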

[12] = Half-life of compound in presence of human plasma; type: ADME; how it was run: as §2
Homo sapiens = species on record: Homo sapiens; assay: In vitro oxidation of compound to its pyridinium salt (3) in presence of human plasma; type: ADME; how it was run: as §2
Mus musculus [13] = species on record: Mus musculus; assay: In vitro oxidation of compound to its pyridinium salt (3) in presence of mouse liver homogenate; type: ADME; how it was run: as §2
[14] = Half-life of compound in presence of mouse brain homogenate; type: ADME; how it was run: as §2
Mus musculus [15] = species on record: Mus musculus; assay: In vitro oxidation of compound to its pyridinium salt (3) in presence of mouse brain homogenate; type: ADME; how it was run: as §2
[16] = In vitro oxidation of compound to its pyridinium salt (3) in presence of hydrogen peroxide; type: ADME
[17] = Half-life of compound in presence of hydrogen peroxide; type: ADME

| SMILES | Concentration (Mus musculus [1]) | Concentration (Mus musculus [2]) | Concentration (Mus musculus [3]) | Concentration (Mus musculus [4]) | Concentration (Mus musculus [5]) | Concentration (Mus musculus [6]) | Concentration (Mus musculus [7]) | Concentration (Mus musculus [8]) | Concentration (Mus musculus [9]) | Concentration (Mus musculus [10]) | half-life [11] [h] | half-life [12] [h] | K (Homo sapiens) [s⁻¹] | K (Mus musculus [13]) [s⁻¹] | half-life [14] [h] | K (Mus musculus [15]) [s⁻¹] | K [16] [s⁻¹] | half-life [17] [h] |
| --- | --- | --- | --- | --- | --- | --- | --- | --- | --- | --- | --- | --- | --- | --- | --- | --- | --- | --- |
| Cc1cn(C2C=CC(COC(=O)c3ccc[n+](C)c3)O2)c(=O)[nH]c1=O.[I-] (stereo not drawn) | 5.1 ug (g of wet tissue)-1 | 4.7 ug (g of wet tissue)-1 | 4.9 ug (g of wet tissue)-1 | 3 ug (g of wet tissue)-1 | 2 ug (g of wet tissue)-1 | 2.5 ug (g of wet tissue)-1 | 5.3 ug (g of wet tissue)-1 | 3.3 ug (g of wet tissue)-1 | 1.3 ug (g of wet tissue)-1 | Undetected |  |  |  |  |  |  |  |  |
| Cc1cn(C2C=CC(COC(=O)C3=CN(C)C=CC3)O2)c(=O)[nH]c1=O (stereo not drawn) |  |  |  |  |  |  |  |  |  |  | 2.08 | 5.42 | 0.0000354 | 0.000092 | 2.17 | 0.0000885 | 0.00055 | 0.35 |
| Cc1cn([C@H]2C=C[C@@H](CO)O2)c(=O)[nH]c1=O [STAVUDINE] | 2.3 ug (g of wet tissue)-1 | 2.7 ug (g of wet tissue)-1 | 2.5 ug (g of wet tissue)-1 | 1.2 ug (g of wet tissue)-1 |  |  | 2.6 ug (g of wet tissue)-1 |  |  |  |  |  |  |  |  |  |  |  |
| C[n+]1cccc(C(=O)[O-])c1 [TRIGONELLINE] | 1.9 ug (g of wet tissue)-1 | 2.2 ug (g of wet tissue)-1 | 2.1 ug (g of wet tissue)-1 | 0.9 ug (g of wet tissue)-1 |  |  | 2.4 ug (g of wet tissue)-1 |  |  |  |  |  |  |  |  |  |  |  |

Reference: ChEMBL document CHEMBL1124421, “A dihydropyridine carrier system for sustained delivery of 2',3'-dideoxynucleosides to the brain” (J Med Chem, 1989)
